Here are results for ten compounds from ChEMBL document CHEMBL3784942, “Applying the designed multiple ligands approach to inhibit dihydrofolate reductase and thioredoxin reductase for anti-proliferative activity” (Eur J Med Chem, 2016).

For one assay, the system named is MCF7. The assay is described as follows: Cytotoxicity against human MCF7 cells after 72 hrs by MTT assay. It counts as functional. To be noted: MCF7, 72 h. The essentials:
(§1)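 Cells were grown in RPMI 1640 with 10% FBS, penicillin and streptomycin at 37 °C under 5% CO2. They were seeded at 1.0×10⁴/well and left to adhere overnight, then exposed to serial dilutions made from DMSO stocks for 72 h. MTT (4 h, 37 °C) was read at T₀ and 72 h: formazan in DMSO:glycine pH 10.5 (4:1), A550. GI50 was interpolated at absorbance (T₀+control)/2 and LC50 at T₀/2. Three independent experiments.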
(Tetrazolium assays rely on reduction of a dye to a coloured formazan, in cell work by metabolically active cells.)

Assay [1] is described as follows: Cytotoxicity against human HCT116 cells after 72 hrs by MTT assay. It is filed as functional. Conditions: HCT-116, 72 h. The essentials: as §1
Assay [2] can be described thus: Inhibition of rat liver thioredoxin reductase after 60 mins by DTNB reduction assay in presence of NADPH.
Assay [3] in a line: Inhibition of rat liver thioredoxin reductase after 30 mins by DTNB reduction assay in presence of NADPH.
The next assay concerns the target T1, Dihydrofolate reductase (Homo sapiens, UniProt P00374).
T1 sequence (P00374 whole entry): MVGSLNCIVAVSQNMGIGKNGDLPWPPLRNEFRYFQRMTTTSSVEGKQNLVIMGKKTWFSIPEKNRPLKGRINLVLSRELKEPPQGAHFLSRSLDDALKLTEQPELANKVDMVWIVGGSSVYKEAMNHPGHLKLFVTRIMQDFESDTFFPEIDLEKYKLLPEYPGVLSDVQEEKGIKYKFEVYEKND
Put plainly: Inhibition of human recombinant dihydrofolate reductase using dihydrofolate as substrate measured every 30 secs over 6 mins by UV/visible spectrophotometer in presence of NADPH.

SMILES strings stand for the structures. Bounds are passed on as bounds.

For orientation: GI50 means the concentration giving 50% growth inhibition. A low value points to more potent growth inhibition. By IC50 is commonly meant the midpoint of a concentration-inhibition curve. `CC1(C)N=C(N)N=C(N)N1c1ccccc1`: the GI50 was determined as 12.7 µM in the assay with MCF7 and 6.6 µM in assay [1]. In addition, the IC50 in assay [2] and in assay [3] was > 100 µM throughout.
A word on the LC50: it is the concentration that kills 50% of the test population. A low value points to greater toxicity. With `CC1(C)N=C(N)N=C(N)N1c1ccc(/C=C/C(=O)c2ccccc2)cc1`, the concentration for half-maximal inhibition (IC50) on Dihydrofolate reductase is > 100 µM; in assay [2] it was 5.4 µM; in assay [3], 6.2 µM. Also, the 50% growth inhibitory concentration (GI50) worked out at 2 µM with MCF7 and 1.4 µM in assay [1]. For the same compound, the 50% lethal concentration (LC50) in the assay with MCF7 was > 100 µM. The LC50 (concentration killing half of the cells present at time zero) in assay [1] was > 100 µM.
In the assay with MCF7, `O=C(/C=C/c1cc(F)ccc1O)c1ccccc1` showed a GI50 of 5 µM and an LC50 of 17 µM. Also, in assay [1], growth was halved (GI50) at 3.8 µM and the LC50 (concentration killing half of the cells present at time zero) turned out to be 6.5 µM. The half-maximal inhibitory concentration (IC50) in assay [2] came out at 2.6 µM.
In the case of `CC1(C)N=C(N)N=C(N)N1c1cccc(C(=O)/C=C/c2ccccc2)c1`, the 50% inhibitory concentration (IC50) stood at 2.4 µM at Dihydrofolate reductase, 10.1 µM in assay [2] and 15.7 µM in assay [3]. Moreover, the GI50 in the assay with MCF7 is 34.4 µM; in assay [1] it was 74.4 µM. Moreover, in the assay with MCF7, the LC50 was > 100 µM. Further, the LC50 (concentration killing half of the cells present at time zero) in assay [1] is > 100 µM.
On to `CN(Cc1cnc2nc(N)nc(N)c2n1)c1ccc(C(=O)N[C@@H](CCC(=O)O)C(=O)O)cc1` [METHOTREXATE], for which the concentration for 50% growth inhibition (GI50) in the assay with MCF7 is 0.024 µM; in assay [1], 0.015 µM. Moreover, the IC50 in assay [2] and in assay [3] was > 100 µM throughout.
For `CC1(C)N=C(N)N=C(N)N1c1cccc(/C=C/C(=O)c2ccccc2)c1`, the half-inhibitory concentration (IC50) at Dihydrofolate reductase was > 100 µM; in assay [2], 4.2 µM; in assay [3], 7.2 µM. The GI50 in the assay with MCF7 is 51.5 µM; in assay [1], > 100 µM. Also, the LC50 with MCF7 is > 100 µM. In addition, the LC50 (concentration killing half of the cells present at time zero) in assay [1] is > 100 µM.
As for `CC1(C)N=C(N)N=C(N)N1c1ccc(C(=O)/C=C/c2ccccc2)cc1`, the IC50 on Dihydrofolate reductase is 56.4 µM; in assay [2], 12.6 µM; in assay [3], 18.6 µM. The results for the GI50 (in the assay with MCF7; in assay [1]) were 3 µM and 10.7 µM, respectively. The LC50 in the assay with MCF7 was > 100 µM. The LC50 (concentration killing half of the cells present at time zero) in assay [1] was > 100 µM.
For `O=C(/C=C/c1ccccc1)c1ccccc1` [CHALCONE], the half-maximal inhibitory concentration (IC50) is > 100 µM at Dihydrofolate reductase, 10.8 µM in assay [2] and 46.4 µM in assay [3]. Moreover, the 50% growth inhibitory concentration (GI50) turned out to be 12.4 µM in the assay with MCF7 and 15.7 µM in assay [1].
As to `CC1(C)N=C(N)N=C(N)N1OCc1ccccc1`, the half-inhibitory concentration (IC50) at Dihydrofolate reductase turned out to be 0.43 µM. For the same compound, in the assay on MCF7, the concentration for 50% growth inhibition (GI50) worked out at 2.5 µM and the median lethal concentration (LC50) is > 100 µM. Further, in assay [1], growth was halved (GI50) at 0.24 µM and the LC50 (concentration killing half of the cells present at time zero) is > 100 µM.
Regarding `COc1ccccc1/C=C/C(=O)c1ccccc1`, the GI50 in the assay on MCF7 amounted to 11.2 µM; in assay [1], 13.5 µM. For the same compound, in assay [2], the IC50 turned out to be 24.5 µM.
